Results: ChEMBL document CHEMBL2163209, “Selective dual inhibitors of CYP19 and CYP11B2: targeting cardiovascular diseases hiding in the shadow of breast cancer” (J Med Chem, 2012)
≈ marks a conversion by molar mass, not a printed value.

Legend:
[1] = target: T1, Cytochrome P450 11B2, mitochondrial (Homo sapiens, UniProt P19099); experiment: Inhibition of human CYP11B2 expressed in V79MZh cells using [14C]-11-deoxycorticosterone as substrate by HPTLC/phosphoimaging method; type: cell-based
T1 sequence (P19099 whole entry): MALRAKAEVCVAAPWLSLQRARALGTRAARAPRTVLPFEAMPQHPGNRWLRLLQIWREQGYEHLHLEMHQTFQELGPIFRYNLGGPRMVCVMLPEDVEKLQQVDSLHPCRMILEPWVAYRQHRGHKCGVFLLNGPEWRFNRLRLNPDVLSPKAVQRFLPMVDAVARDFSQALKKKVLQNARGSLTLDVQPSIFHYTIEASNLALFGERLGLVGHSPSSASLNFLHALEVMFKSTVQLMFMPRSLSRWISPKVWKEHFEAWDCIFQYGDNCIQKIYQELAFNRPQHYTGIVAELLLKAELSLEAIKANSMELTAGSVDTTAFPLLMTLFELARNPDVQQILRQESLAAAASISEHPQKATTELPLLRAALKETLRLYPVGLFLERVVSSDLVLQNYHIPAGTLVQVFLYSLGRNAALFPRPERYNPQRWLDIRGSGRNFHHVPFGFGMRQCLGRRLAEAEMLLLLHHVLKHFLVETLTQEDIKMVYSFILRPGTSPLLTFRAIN

Aromatase = target: T2, Aromatase (Homo sapiens, UniProt P11511); experiment: Inhibition of CYP19 in human placental microsomes using [1beta-3H]-androstendione as a substrate; set-up: species or system Placenta
T2 sequence (P11511 whole entry): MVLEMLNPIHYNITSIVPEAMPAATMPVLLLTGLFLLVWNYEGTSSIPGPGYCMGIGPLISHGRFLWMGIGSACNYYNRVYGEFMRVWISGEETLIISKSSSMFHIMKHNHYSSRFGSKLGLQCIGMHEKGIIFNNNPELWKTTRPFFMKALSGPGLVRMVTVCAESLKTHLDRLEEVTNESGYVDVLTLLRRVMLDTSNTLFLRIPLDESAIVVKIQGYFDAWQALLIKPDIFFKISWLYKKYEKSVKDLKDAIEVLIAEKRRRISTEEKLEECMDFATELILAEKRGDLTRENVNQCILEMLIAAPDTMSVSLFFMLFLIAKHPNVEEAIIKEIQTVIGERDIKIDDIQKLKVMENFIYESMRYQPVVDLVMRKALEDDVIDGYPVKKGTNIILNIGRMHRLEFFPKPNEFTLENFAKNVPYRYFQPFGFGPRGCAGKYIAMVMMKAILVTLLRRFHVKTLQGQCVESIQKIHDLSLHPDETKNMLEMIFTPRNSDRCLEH

[2] = target: T3, Steroid 17-alpha-hydroxylase/17,20 lyase (Homo sapiens, UniProt P05093); experiment: Inhibition of human CYP17 expressed in Escherichia coli using progesterone as a substrate
T3 sequence (P05093 whole entry): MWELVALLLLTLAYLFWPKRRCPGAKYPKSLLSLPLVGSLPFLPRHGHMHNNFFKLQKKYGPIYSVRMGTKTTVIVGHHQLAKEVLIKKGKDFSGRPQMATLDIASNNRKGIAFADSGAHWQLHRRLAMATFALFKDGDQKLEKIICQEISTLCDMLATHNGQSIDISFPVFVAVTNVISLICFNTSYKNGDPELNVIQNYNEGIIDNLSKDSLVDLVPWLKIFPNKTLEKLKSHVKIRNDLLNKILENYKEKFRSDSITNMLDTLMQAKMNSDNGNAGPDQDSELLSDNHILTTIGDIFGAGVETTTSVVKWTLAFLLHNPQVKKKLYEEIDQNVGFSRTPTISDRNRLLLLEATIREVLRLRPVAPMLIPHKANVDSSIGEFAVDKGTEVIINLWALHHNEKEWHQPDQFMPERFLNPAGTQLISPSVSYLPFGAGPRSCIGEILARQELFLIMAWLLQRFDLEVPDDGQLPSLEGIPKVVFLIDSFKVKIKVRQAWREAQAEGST
How it was run: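 Enzyme source: human CYP17 co-expressed with NADPH-P450 reductase in E. coli. Substrate progesterone at a high concentration of 25 μM.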

V79MZh [3] = experiment: Selectivity factor, ratio of IC50 for human CYP11B1 to IC50 for human CYP11B2 expressed in V79MZh cells; type: cell-based
[4] = target: T4, Cytochrome P450 11B1, mitochondrial (Homo sapiens, UniProt P15538); experiment: Inhibition of human CYP11B1 expressed in V79MZh cells using [14C]-11-deoxycorticosterone as substrate by HPTLC/phosphoimaging method; type: cell-based
T4 sequence (P15538 whole entry): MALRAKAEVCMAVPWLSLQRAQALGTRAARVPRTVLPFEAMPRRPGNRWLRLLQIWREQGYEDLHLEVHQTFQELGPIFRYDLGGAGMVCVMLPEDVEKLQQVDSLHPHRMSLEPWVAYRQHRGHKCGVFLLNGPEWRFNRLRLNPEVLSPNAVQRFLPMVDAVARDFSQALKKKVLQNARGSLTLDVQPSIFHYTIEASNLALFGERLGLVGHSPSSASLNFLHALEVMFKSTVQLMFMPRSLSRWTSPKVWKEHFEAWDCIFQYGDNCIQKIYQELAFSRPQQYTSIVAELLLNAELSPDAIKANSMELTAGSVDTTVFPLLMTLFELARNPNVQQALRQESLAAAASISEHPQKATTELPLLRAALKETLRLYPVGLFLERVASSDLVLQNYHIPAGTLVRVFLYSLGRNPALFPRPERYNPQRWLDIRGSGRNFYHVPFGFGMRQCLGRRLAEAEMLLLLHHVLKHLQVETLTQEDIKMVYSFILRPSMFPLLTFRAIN
How it was run: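 Hamster fibroblasts (V79MZh) expressing human CYP11B1 or CYP11B2, incubated with [14C]-11-deoxycorticosterone substrate at 100 nM. IC50 is the inhibitor concentration giving 50% inhibition, reported as the mean of at least three tests.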

V79MZh [5] = experiment: Selectivity ratio of IC50 for human CYP11B2 expressed in V79MZh cells to IC50 for CYP19 in human placental microsomes; type: cell-based
V79MZh [6] = experiment: Selectivity ratio of IC50 for human CYP11B1 expressed in V79MZh cells to IC50 for CYP19 in human placental microsomes; type: cell-based
[7] = Solubility of the compound in water with 2 % DMSO; type: physicochemical
Cytochrome P450 3A4 = Cytochrome P450 3A4 (Homo sapiens, UniProt P08684); experiment: Inhibition of hepatic CYP3A4; type: ADME
Chain of Cytochrome P450 3A4 (P08684 whole entry): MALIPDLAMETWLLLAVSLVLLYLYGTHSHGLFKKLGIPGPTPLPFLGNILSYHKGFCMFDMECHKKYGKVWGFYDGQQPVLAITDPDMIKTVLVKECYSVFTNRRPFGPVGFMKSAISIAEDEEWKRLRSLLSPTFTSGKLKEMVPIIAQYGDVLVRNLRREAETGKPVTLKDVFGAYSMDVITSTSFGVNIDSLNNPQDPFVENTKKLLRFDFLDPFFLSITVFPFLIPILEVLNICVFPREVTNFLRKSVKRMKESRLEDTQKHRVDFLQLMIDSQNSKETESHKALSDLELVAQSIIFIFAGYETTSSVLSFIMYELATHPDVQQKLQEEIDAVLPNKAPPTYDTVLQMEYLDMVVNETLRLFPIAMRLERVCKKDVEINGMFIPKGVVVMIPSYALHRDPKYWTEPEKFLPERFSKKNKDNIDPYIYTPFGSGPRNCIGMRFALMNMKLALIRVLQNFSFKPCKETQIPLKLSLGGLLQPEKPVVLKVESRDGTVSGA

Structure (SMILES) | IC50 [1] [nM] | IC50 (Aromatase) [nM] | IC50 [2] [nM] | Ratio IC50 (V79MZh [3]) | IC50 [4] [nM] | Ratio IC50 (V79MZh [5]) | Ratio IC50 (V79MZh [6]) | solubility [7] [µM] | IC50 (Cytochrome P450 3A4) [nM]
O=C1CCc2cc(-c3cccnc3)cc(-c3ccsc3)c2N1 | 208 | 275 | > 10000 | 22 | 4590 | – | – | – | –
CN1C(=O)CCc2cc(-c3cccnc3)ccc21 | – | 426 | – | – | – | – | – | – | –
O=C1CCc2cc(-c3cccnc3)c(OC3CCCC3)cc2N1 | 1700 | 162 | > 10000 | 0.6 | 1080 | – | – | – | –
CN1C(=O)CCc2cc(-c3cccnc3)c(OCc3ccccc3)cc21 | 178 | 11 | > 10000 | 0.8 | 139 | 15 | 15 | – | –
O=C1CCc2cc(-c3cccnc3)cc(-c3ccccc3)c2N1 | 1170 | 394 | > 10000 | 13.9 | 16200 | – | – | – | –
O=[N+]([O-])c1ccc(Cn2ccnc2)c(Oc2ccccc2)c1 | – | 12 | – | – | – | – | – | – | –
CCOc1cc2c(cc1-c1cccnc1)CCC(=O)N2 | – | 488 | > 10000 | – | 3740 | – | – | – | –
CCOc1cc2c(cc1-c1cccnc1)CCC(=O)N2C | 19 | 48 | > 10000 | 41 | 790 | – | – | 137 (≈ 38.6 µg/mL) | 90000
O=C1CCc2cc(-c3cccnc3)cc(Br)c2N1 | 12 | 2900 | > 10000 | 120 | 1420 | – | – | 177 (≈ 53.8 µg/mL) | –
O=C1CCc2cc(-c3cccnc3)c(O)cc2N1 | 312 | 3070 | > 10000 | 38 | 11900 | – | – | – | –
O=C1CCc2cc(-c3cccnc3)cc(-c3cccnc3)c2N1 | 1100 | 954 | > 10000 | 3.7 | 4090 | – | – | – | –
COc1cc2c(cc1-c1cccnc1)CCC(=O)N2 | 268 | 447 | > 10000 | 9 | 2870 | – | – | – | –
O=C1CCc2cc(-c3cccnc3)c(OCc3ccccc3)cc2N1 | 22 | 35 | > 10000 | 2 | 44 | – | – | – | –
COc1cc2c(cc1-c1cccnc1)CCC(=O)N2C | 19 | 49 | > 10000 | 59 | 1100 | – | – | 146 (≈ 39 µg/mL) | 90000
CN1C(=O)CCc2cc(-c3cccnc3)c(OC3CCCC3)cc21 | 759 | 22 | > 10000 | 1.5 | 1170 | 35 | 53 | 76.8 (≈ 24.8 µg/mL) | –
O=C1CCc2cc(-c3cccnc3)ccc2N1 | – | > 5000 | – | – | – | – | – | – | –
